Measurements from publication PMC7330163 (Pharmacology Research & Perspectives, 2020).
Marks after values point to notes of the source that are not given here.

Legend:
[1] = tested on: Cyp3a1; assay: Taqman mRNA upregulation in rat liver, 4-week toxicity study; format: in vivo, Sprague-Dawley rat
Summary of the method: (§1)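 Livers came from satellite-group rats of both sexes (n = 5–6) in the 4-week study, dosed once daily at 0, 50, 150, 450 or 1500 mg/kg in modified gelatine. Transcripts quantified by comparative Ct, normalised to 18S and to vehicle-treated controls; fold change = 2−ΔΔCT.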

[2] = tested on: Cyp3a12; assay: Taqman mRNA upregulation in dog liver, 4-week toxicity study; format: in vivo, Beagle dog; conditions: 4 weeks; for increase in Cyp3a12 mRNA expression: 500 mg/kg
Summary of the method: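 Liver samples (n = 2–3) came from main-group Beagles of the 4-week study, dosed daily at 0, 5, 50 or 500 mg/kg in modified gelatine. Cyp3a12 transcript normalised to 18S and to vehicle-treated dogs (ΔΔCT); fold = 2−ΔΔCT.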

[3] = tested on: Cyp2c12; assay: Taqman mRNA upregulation in rat liver; format: in vivo, Sprague-Dawley rat; conditions: either sex
[4] = tested on: CYP2C9; assay: Induction of P450 mRNA in human hepatocytes; format: cell-based; conditions: up to 10 µmol/L
Summary of the method: (§2)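 Three human hepatocyte batches were cultured as monolayers and treated for 48–89 h with test compound, diluted 1000-fold from DMSO stock, or vehicle. Medium with fresh drug renewed every 24 h; rifampicin and omeprazole served as positive controls. CYP mRNA then measured.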

[5] = Toxicokinetics of the 4-week toxicity study in rat; format: in vivo, Sprague-Dawley rat; conditions: for AUC0‐24 h (day 8/28): day 28
[6] = tested on: Cyp2c6; assay: Taqman mRNA upregulation in rat liver, 8-day mechanistic follow-up study; format: in vivo, Sprague-Dawley rat; conditions: male rats, 8-day follow-up study, relative to vehicle control
Summary of the method: (§3)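 Male Sprague-Dawley rats (n = 4) were given 0, 5, 15 or 50 mg/kg daily for 8 days as a suspension in modified gelatine. Liver transcripts were normalised to 18S and to vehicle-treated rats by the ΔΔCT method; fold = 2−ΔΔCT.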

[7] = tested on: Cyp3a2; assay: as above; format: in vivo, Sprague-Dawley rat; conditions: male rats, 8-day follow-up study, relative to vehicle control
Summary of the method: as §3

[8] = tested on: Cyp2c13; assay: Taqman mRNA upregulation in rat liver; format: in vivo, Sprague-Dawley rat; conditions: male-specific
[9] = tested on: Cyp2c11; assay: Taqman mRNA upregulation in rat liver, 4-week toxicity study; format: in vivo, Sprague-Dawley rat; conditions: male rats; for Upregulation of Cyp2c11 mRNA: 4-week study, relative to vehicle control
Summary of the method: as §1

[10] = Single-dose intravenous pharmacokinetics in rat; format: in vivo, Sprague-Dawley rat; conditions: for AUC / Vd / clearance / half-life: Sprague-Dawley, plasma, iv
[11] = tested on: CYP3A4; assay: Induction of P450 enzyme activity in human hepatocytes; format: cell-based; conditions: up to 10 µmol/L
Summary of the method: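 Three batches of human hepatocyte monolayers were exposed for 48–89 h to test compound (DMSO stock diluted 1000-fold), with medium and fresh drug or vehicle renewed every 24 h; rifampicin and omeprazole as positive controls. Cells then washed with MEM, held 10 min at 37°C, and incubated with 200 µmol/L nifedipine for 2 h at 37°C, 5% CO2, as CYP3A4 activity marker.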

[12] = Single-dose oral pharmacokinetics in dog; format: in vivo; conditions: male, Beagle, plasma
[13] = Single-dose intravenous pharmacokinetics in dog; format: in vivo, Beagle dog; conditions: male, plasma
Summary of the method: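 Three male Beagles in a cross-over design with 7-day wash-out between dosing events. The intravenous solution was PEG400/N-methylpyrrolidone/50 mmol/L TRIS-HCl pH 8.3 (1:1:2 v/v/v). Plasma stored at −20°C. T1/2 = ln(2)/λz; AUC by log-linear trapezoidal rule.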

[14] = tested on: Cyp2c6; assay: Taqman mRNA upregulation in rat liver, 4-week toxicity study; format: in vivo, Sprague-Dawley rat; conditions: 4-week study
Summary of the method: as §1

[15] = tested on: CYP1A2; assay: Induction of P450 mRNA in human hepatocytes; format: cell-based; conditions: up to 10 µmol/L
Summary of the method: as §2

CCCNS(=O)(=O)Nc1ncnc(OCCOc2ncc(Br)cn2)c1-c1ccc(Br)cc1 [macitentan]
Upregulation of Cyp3a1 mRNA ([1]; female rats, 50 mg/kg daily, 4-week study, relative to vehicle control): 12.1 ± 4.4
Upregulation of Cyp3a1 mRNA ([1]; female rats, 150 mg/kg daily, 4-week study, relative to vehicle control): 38.3 ± 10.7
Upregulation of Cyp3a1 mRNA ([1]; female rats, 450 mg/kg daily, 4-week study, relative to vehicle control): 55.3 ± 13.1
Upregulation of Cyp3a1 mRNA ([1]; female rats, 1500 mg/kg daily, 4-week study, relative to vehicle control): 106 ± 34
Upregulation of Cyp3a1 mRNA ([1]; female rats, 1500 mg/kg, 4 weeks, vs control): 106 fold
Upregulation of Cyp3a1 mRNA ([1]; male rats, 50 mg/kg daily, 4-week study, relative to vehicle control = 1.00): 2.17 ± 0.37
Upregulation of Cyp3a1 mRNA ([1]; male rats, 150 mg/kg daily, 4-week study, relative to vehicle control): 3.51 ± 1.36
Upregulation of Cyp3a1 mRNA ([1]; male rats, 450 mg/kg daily, 4-week study, relative to vehicle control): 4.87 ± 0.51
Upregulation of Cyp3a1 mRNA ([1]; male rats, 1500 mg/kg daily, 4-week study, relative to vehicle control): 9.96 ± 4.18
increase of Cyp3a1 mRNA vs control ([1]; male rats, 1500 mg/kg, 4 weeks): about 10 fold
Upregulation of Cyp3a12 mRNA ([2]; female dogs, 5 mg/kg daily, relative to vehicle control): 2.84 ± 0.44
Upregulation of Cyp3a12 mRNA ([2]; female dogs, 50 mg/kg daily, relative to vehicle control): 4.34 ± 0.61
Upregulation of Cyp3a12 mRNA ([2]; female dogs, 500 mg/kg daily, relative to vehicle control, n = 2 only): 12.7 ^a
increase in Cyp3a12 mRNA expression ([2]; female dogs): 12.7 fold
Upregulation of Cyp3a12 mRNA ([2]; male dogs, 5 mg/kg daily, relative to vehicle control = 1.00): 1.63 ± 0.72
Upregulation of Cyp3a12 mRNA ([2]; male dogs, 50 mg/kg daily, relative to vehicle control): 6.45 ± 1.71
Upregulation of Cyp3a12 mRNA ([2]; male dogs, 500 mg/kg daily, relative to vehicle control): 18.6 ^b
increase in Cyp3a12 mRNA expression ([2]; male dogs): 18.6 fold
Induction of Cyp2c12 mRNA [3]: No induction
change in CYP2C9 mRNA expression [4]: No change
AUC0‐24 h (day 1) ([5]; females, 50 mg/kg daily oral): 726 μg/mL"h
AUC0‐24 h (day 8/28) ([5]; females, 50 mg/kg daily oral): 490 μg/mL"h
AUC0‐24 h (day 1) ([5]; females, 150 mg/kg daily oral): 1160 μg/mL"h
AUC0‐24 h (day 8/28) ([5]; females, 150 mg/kg daily oral): 776 μg/mL"h
AUC0‐24 h (day 1) ([5]; females, 450 mg/kg daily oral): 1590 μg/mL"h
AUC0‐24 h (day 8/28) ([5]; females, 450 mg/kg daily oral): 1280 μg/mL"h
AUC0‐24 h (day 1) ([5]; females, 1500 mg/kg daily oral): 2500 μg/mL"h
AUC0‐24 h (day 8/28) ([5]; females, 1500 mg/kg daily oral): 1590 μg/mL"h
AUC0‐24 h (day 1) ([5]; males, 50 mg/kg daily oral): 213 μg/mL"h
AUC0‐24 h (day 8/28) ([5]; males, 50 mg/kg daily oral): 114 μg/mL"h
AUC0‐24 h (day 1) ([5]; males, 150 mg/kg daily oral): 382 μg/mL"h
AUC0‐24 h (day 8/28) ([5]; males, 150 mg/kg daily oral): 200 μg/mL"h
AUC0‐24 h (day 1) ([5]; males, 450 mg/kg daily oral): 595 μg/mL"h
AUC0‐24 h (day 8/28) ([5]; males, 450 mg/kg daily oral): 327 μg/mL"h
AUC0‐24 h (day 1) ([5]; males, 1500 mg/kg daily oral): 979 μg/mL"h
AUC0‐24 h (day 8/28) ([5]; males, 1500 mg/kg daily oral): 365 μg/mL"h
Upregulation of Cyp2c6 mRNA ([6]; 5 mg/kg daily): 1.92 ± 0.45
Upregulation of Cyp2c6 mRNA ([6]; 15 mg/kg daily): 1.55 ± 1.21
Upregulation of Cyp2c6 mRNA ([6]; 50 mg/kg daily): 3.08 ± 2.45
Upregulation of Cyp3a2 mRNA ([7]; 5 mg/kg daily): 1.46 ± 0.18
Upregulation of Cyp3a2 mRNA ([7]; 15 mg/kg daily): 2.37 ± 1.43
Upregulation of Cyp3a2 mRNA ([7]; 50 mg/kg daily): 4.04 ± 0.98
Induction of Cyp2c13 mRNA [8]: No induction
increase of Cyp2c11 mRNA levels vs control ([9]; 450 mg/kg and 1500 mg/kg, 4 weeks): about 50%
Upregulation of Cyp2c11 mRNA ([9]; 450 mg/kg daily): 1.48 ± 0.48
Upregulation of Cyp2c11 mRNA ([9]; 1500 mg/kg daily): 1.43 ± 0.55
T 1/2 ([10]; F, 0.3 mg/kg single iv, geometric mean (range)): 8.9 (6.6‐12) h
AUC ([10]; female, 0.3 mg/kg): 2990 ng·h/mL
Vd ([10]; female, 0.3 mg/kg): 1.4 L/kg
clearance ([10]; female, 0.3 mg/kg): 2 mL/min/kg
half-life ([10]; female, 0.3 mg/kg): 8.9 h
AUC ([10]; male, 0.1 mg/kg): 270 ng·h/mL
Vd ([10]; male, 0.1 mg/kg): 1.6 L/kg
clearance ([10]; male, 0.1 mg/kg): 6.5 mL/min/kg
half-life ([10]; male, 0.1 mg/kg): 3.8 h
AUC ([10]; male, 0.3 mg/kg): 610 ng·h/mL
Vd ([10]; male, 0.3 mg/kg): 1.2 L/kg
clearance ([10]; male, 0.3 mg/kg): 8.2 mL/min/kg
half-life ([10]; male, 0.3 mg/kg): 1.9 h
CL in female rats as percent of the value in male animals ([10]; single iv): 25%
increase in CYP3A4 enzyme activity [11]: fivefold
AUC ([12]; 1 mg/kg): 2370 ng·h/mL
Cmax ([12]; 1 mg/kg): 410 ng/mL
Tmax ([12]; 1 mg/kg): 2 h
AUC ([12]; 10 mg/kg): 27500 ng·h/mL
bioavailability ([12]; 10 mg/kg): 86%
AUC ([13]; Beagle, 0.1 mg/kg): 320 ng·h/mL
Vd ([13]; Beagle, 0.1 mg/kg): 1.2 L/kg
clearance ([13]; Beagle, 0.1 mg/kg): 5.2 mL/min/kg
half-life ([13]; Beagle, 0.1 mg/kg): 3.9 h
AUC ([13]; Beagle, 0.3 mg/kg): 910 ng·h/mL
Vd ([13]; Beagle, 0.3 mg/kg): 1.1 L/kg
clearance ([13]; Beagle, 0.3 mg/kg): 5.7 mL/min/kg
half-life ([13]; Beagle, 0.3 mg/kg): 4.3 h
half-life ([13]; beagle): 3.9 to 4.3 h
Upregulation of Cyp2c6 mRNA ([14]; female rats, 50 mg/kg daily, relative to vehicle control): 2.78 ± 0.95
Upregulation of Cyp2c6 mRNA ([14]; female rats, 150 mg/kg daily, relative to vehicle control): 4.21 ± 0.51
Upregulation of Cyp2c6 mRNA ([14]; female rats, 450 mg/kg daily, relative to vehicle control): 4.35 ± 1.54
Upregulation of Cyp2c6 mRNA ([14]; female rats, 1500 mg/kg daily, relative to vehicle control): 3.29 ± 0.77
Upregulation of Cyp2c6 mRNA ([14]; male rats, 50 mg/kg daily, relative to vehicle control = 1.00): 6.21 ± 1.02
Upregulation of Cyp2c6 mRNA ([14]; male rats, 150 mg/kg daily, relative to vehicle control): 4.36 ± 1.96
Upregulation of Cyp2c6 mRNA ([14]; male rats, 450 mg/kg daily, relative to vehicle control): 9.53 ± 1.26
Upregulation of Cyp2c6 mRNA ([14]; male rats, 1500 mg/kg daily, relative to vehicle control): 9.20 ± 3.29
change in CYP1A2 mRNA expression [15]: No change
